We go through 6 compounds from ChEMBL document CHEMBL1138043, “Exploration of orally available calpain inhibitors 2: peptidyl hemiacetal derivatives” (J Med Chem, 2006).

The subject of data set [1] is Rattus norvegicus. The data set is described as follows: Neuroprotective activity in Sprague-Dawley rat ischemia-reperfusion model measured as cell density in retinal ganglion cell layer at 500 mg/kg, po. The data set is classed as functional, organism-based. Also on record: dose 500 mg/kg. The gist of the method: (§1)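 Male Sprague-Dawley rats (150-250 g) received oral doses as a suspension in 0.5% CMC, 15 min before ischemia and again after reperfusion. Controls received vehicle. HE-stained nuclei in the ganglion cell layer 1-2 mm from the optic disk were counted over a 250 µm width at three sites. Comparison by Student t-test.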

A short description of data set [2]: AUC (0-infinity) in Sprague-Dawley rat at 3 mg/kg, iv. The format is ADME, organism-based. Also on record: time infinity, dose 3 mg/kg, route intravenous. To be noted: plasma. The gist of the method: (§2)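 Male Sprague-Dawley rats (200-250 g), single dose. Oral dosing as a suspension in 0.5% carboxymethyl cellulose; iv dosing at 10 mg/mL in 60% poly(ethylene glycol)/40% water. Plasma was taken from abdominal aorta blood under isoflurane at 0.1 (iv only), 0.25, 0.5, 1, 2, 4 and 8 h, with n = 4 or 5 per time point. Samples underwent solid-phase extraction and LC-MS/MS (MRM). Values are mean ± SD.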

A short description of data set [3]: Volume of distribution in Sprague-Dawley rat at 3 mg/kg, iv. The format is ADME, organism-based. Details: dose 3 mg/kg, route intravenous. As to conditions: in vivo, read-out: Vdss. The gist of the method: as §2
Data set [4] is described as follows: Cmax in Sprague-Dawley rat at 500 mg/kg, po. The format is ADME, organism-based. Details: dose 500 mg/kg, route oral. To be noted: in vivo. The gist of the method:
as §2

Data set [5] is described as follows: Oral bioavailability in Sprague-Dawley rat. The data set is classed as ADME, organism-based. To be noted: in vivo. The gist of the method:
as §2

Data set [6] can be described thus: Terminal half life in Sprague-Dawley rat at 3 mg/kg, iv. Details: dose 3 mg/kg, route intravenous. The data set is classed as ADME, organism-based. To be noted: in vivo. The gist of the method: as §2
Data set [7] can be described thus: AUC (0-infinity) in Sprague-Dawley rat at 500 mg/kg, po. The data set is classed as ADME, organism-based. Also on record: time infinity, dose 500 mg/kg, route oral. To be noted: plasma. In short, it runs like this:
as §2

Data set [8] is described as follows: Metabolic stability in human hepatic S9 fraction after 0.5 hrs. The format is ADME. As to conditions: liver S9 fraction, read-out: Stability. The gist of the method:
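Compound at 5 µM final (added in acetonitrile) was incubated with human hepatic S9 in 50 mM potassium phosphate pH 7.4. An NADPH-generating system was present (3 mM MgCl2, 1 mM NADP+, 5 mM glucose-6-phosphate, 1 U/mL G6PDH). Incubation ran 30 min at 37 °C and was quenched with acetonitrile. Residual parent was measured by LC-UV or LC-MS/MS, n = 1.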

Data set [9] deals with T1, Calpain-2 catalytic subunit (Sus scrofa, UniProt P43367).
T1 sequence (P43367 whole entry): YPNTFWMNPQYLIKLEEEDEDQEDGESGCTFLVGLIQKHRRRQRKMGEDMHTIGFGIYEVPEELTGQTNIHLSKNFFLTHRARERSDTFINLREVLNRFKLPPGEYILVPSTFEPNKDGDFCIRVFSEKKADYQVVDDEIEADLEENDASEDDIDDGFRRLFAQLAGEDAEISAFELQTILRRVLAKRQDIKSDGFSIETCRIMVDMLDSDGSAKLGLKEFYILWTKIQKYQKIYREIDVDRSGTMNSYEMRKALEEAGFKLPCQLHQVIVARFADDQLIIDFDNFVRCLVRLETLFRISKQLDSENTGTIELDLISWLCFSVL
Description: Inhibition of porcein kidney m calpain. The gist of the method: (§3)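 Casein substrate at 0.5 mg/mL in 50 mM Tris-HCl pH 7.4 with 20 mM dithiothreitol and 1.0 nmol enzyme. Inhibitors were added in DMSO. Reaction was started with 20 mM CaCl2; blank wells received 1 mM EDTA instead. Incubation ran 60 min at 30 °C. Percent inhibition came from OD differences. IC50 is the mean of two independent determinations.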

Data set [10] can be described thus: Aqueous solubility at pH 7 at 25 degreeC. The data set is classed as physicochemical.
Data set [11] can be described thus: Tmax in Sprague-Dawley rat at 500 mg/kg, po. Also on record: dose 500 mg/kg, route oral. The format is ADME, organism-based. As to conditions: in vivo. The gist of the method:
as §2

Data set [12] can be described thus: Apparent permeability from apical to basolateral side of the Caco-2 cell. The format is ADME, cell-based. As to conditions: human. On the technique in general: Caco-2 cells form a polarised layer with tight junctions and transporters.
Data set [13] can be described thus: Lipophilicity, log D of the compound. The format is physicochemical. As to conditions: octanol/water.
Data set [14] is described as follows: Clearance in Sprague-Dawley rat at 3 mg/kg, iv. The format is ADME, organism-based. Also on record: dose 3 mg/kg, route intravenous. As to conditions: in vivo. The gist of the method:
as §2

Data set [15] deals with T2, Calpain-1 catalytic subunit (Homo sapiens, UniProt P07384).
T2 sequence (P07384 whole entry): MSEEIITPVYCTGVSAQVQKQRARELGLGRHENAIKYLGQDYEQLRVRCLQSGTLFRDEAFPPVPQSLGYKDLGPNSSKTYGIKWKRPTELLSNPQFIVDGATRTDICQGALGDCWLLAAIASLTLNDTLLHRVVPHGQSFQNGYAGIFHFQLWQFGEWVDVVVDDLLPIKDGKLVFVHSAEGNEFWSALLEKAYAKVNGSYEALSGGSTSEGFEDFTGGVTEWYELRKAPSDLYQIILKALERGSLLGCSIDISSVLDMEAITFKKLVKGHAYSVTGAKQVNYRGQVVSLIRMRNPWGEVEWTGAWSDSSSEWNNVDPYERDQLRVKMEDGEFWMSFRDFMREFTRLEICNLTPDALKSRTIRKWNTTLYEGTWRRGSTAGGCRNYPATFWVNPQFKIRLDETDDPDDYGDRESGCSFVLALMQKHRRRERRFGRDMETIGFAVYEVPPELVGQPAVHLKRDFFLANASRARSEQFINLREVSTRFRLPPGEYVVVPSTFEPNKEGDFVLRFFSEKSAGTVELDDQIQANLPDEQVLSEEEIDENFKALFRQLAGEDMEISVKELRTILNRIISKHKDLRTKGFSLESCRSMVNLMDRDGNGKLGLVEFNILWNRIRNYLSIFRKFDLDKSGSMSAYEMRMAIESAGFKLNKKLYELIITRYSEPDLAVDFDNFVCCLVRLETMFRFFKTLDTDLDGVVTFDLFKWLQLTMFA
The data set is described as follows: Inhibition of human erythrocyte mu calpain. In short, it runs like this: as §3

Data set [16] can be described thus: Tmax in Sprague-Dawley rat at 10 mg/kg, po. The format is ADME, organism-based. Also on record: dose 10 mg/kg, route oral. To be noted: in vivo. The gist of the method:
as §2

Data set [17] relates to Rattus norvegicus. The data set is described as follows: Neuroprotective activity in Sprague-Dawley rat ischemia-reperfusion model measured as cell density in retinal ganglion cell layer at 100 mg/kg, po relative to control. The format is functional. In short, it runs like this:
as §1

Data set [18] deals with Rattus norvegicus. Description: Neuroprotective activity in Sprague-Dawley rat ischemia-reperfusion model measured as cell density in retinal ganglion cell layer at 30 mg/kg, po relative to control. The data set is classed as functional, organism-based. Also on record: dose 30 mg/kg. In short, it runs like this: as §1
Data set [19] is described as follows: Cmax in Sprague-Dawley rat at 10 mg/kg, po. Details: dose 10 mg/kg, route oral. To be noted: in vivo. The format is ADME, organism-based. The gist of the method: as §2
A short description of data set [20]: AUC (0-infinity) in Sprague-Dawley rat at 10 mg/kg, po. The format is ADME, organism-based. Details: time infinity, dose 10 mg/kg, route oral. To be noted: plasma. In short, it runs like this: as §2

In brackets after ≈: the same amount, converted by molar mass. Activity calls are given as the source filed them. No cut-off for these calls is given here.

As a reminder, the AUC(0-inf) is the area under the concentration-time curve extrapolated to infinity. The low end stands for less exposure, the high end for more exposure. In general, Cmax refers to the highest concentration seen after dosing. In general, bioavailability refers to dose-corrected exposure relative to a reference, in per cent. Low readings indicate little systemic uptake, high ones much systemic uptake. The half-life is the time in which the quantity being followed falls by half. By IC50 is commonly meant the concentration needed to halve the response being measured. Read a high IC50 as weaker potency in that assay. As a reminder, the solubility is how much of the substance goes into solution per volume. By Tmax is commonly meant the time at which the peak concentration occurs. A word on the Papp A→B: it is the apparent permeability from the apical to the basolateral side of a cell layer. What is called logD is lipophilicity at a set pH, counting ionised and neutral species. A higher logD goes with a more lipophilic compound. Usually clearance stands for the volume of plasma or blood freed of the substance per unit of time. On to `CC(C)C[C@@H](C=O)NC(=O)[C@@H](NS(=O)(=O)c1ccc(F)cc1)C(C)C`, for which the result in [1] was Active. The AUC(0-inf) stood at 1.5 µM·h in data set [2] and 45 µM·h in data set [7]. For the same compound, the Vd in data set [3] worked out at 6.1 L/kg. Besides, in data set [4], the concentration peaked (Cmax) at 9.4 µM. Also, the bioavailability in data set [5] was found to be 18%. Further, the half-life in data set [6] was 42 min. In addition, in [8], the remaining at 0.5 h is 3%. Moreover, 49 nM corresponded to half-maximal inhibition in data set [9] (IC50). Also, the solubility in [10] came to 100 µg/mL (≈ 268 µM). Also, in data set [11], the time of peak concentration (Tmax) was 60 min. Also, the Papp A→B in data set [12] was 2.6 ×10⁻⁶ cm/s. Further, the logD in data set [13] came out at 1.7. In addition, the clearance in data set [14] came out at 89 mL/min/kg.

Take `CC(C)C[C@@H](C#N)NC(=O)[C@@H](NS(=O)(=O)c1ccc(F)cc1)C(C)C`: the IC50 in data set [9] and in data set [15] was > 100000 nM in each case.

`CC(C)[C@H](NS(=O)(=O)c1ccc(F)cc1)C(=O)N[C@H]1CCOC1O` (stereo partly specified): the remaining at 0.5 h in [8] turned out to be 79%. Also, the IC50 was determined as 2600 nM in data set [9] and 880 nM in data set [15]. In data set [10], the solubility turned out to be 1500 µg/mL (≈ 4160 µM).

In the case of `CC(C)C[C@H](NC(=S)Nc1ccccc1)C(=O)N[C@H]1CCOC1O` (stereo partly specified), the Tmax in data set [16] is 15 min. The Activity in [17] amounted to 6.38. Moreover, the AUC(0-inf) in data set [2] amounted to 2.6 µM·h; in data set [20], 5.7 µM·h. Further, in [3], the Vd worked out at 2.3 L/kg. The bioavailability in data set [5] amounted to 66%. For the same compound, the result in data set [18] was inactive. The half-life in data set [6] is 114 min. In data set [19], this compound displayed a peak concentration (Cmax) of 5.6 µM. Moreover, in data set [8], the remaining at 0.5 h came out at 100%. In addition, the IC50 in data set [9] worked out at 190 nM; in [15], 86 nM. The same compound registered a clearance in data set [14] of 55 mL/min/kg.

For the compound `CC(C)C[C@@H](/C=N/NC(=O)CN(C)C)NC(=O)[C@@H](NS(=O)(=O)c1ccc(F)cc1)C(C)C`, the remaining at 0.5 h in data set [8] is 64%.

For `CCCCNC(=O)C(=O)[C@H](CC(C)C)NC(=O)[C@@H](NS(=O)(=O)c1ccc(F)cc1)C(C)C`, the remaining at 0.5 h in data set [8] was determined as 25%. The solubility in data set [10] turned out to be 5.3 µg/mL (≈ 11.2 µM).
